# Bioassay records deposited in PubChem BioAssay by Broad Institute.
# This is a sample that favours compounds with a hit; in the whole collection about 5.8% have one here.
# IDH1 mut inh – blocks human IDH1 R132H reductase activity; inhibition, % at 10 µM; 0.18% of 70,000 active; diaphorase/resazurin fluorescence, 60 min; in the data active = inhibition above about 34%; inconclusive = no clear call, values can overlap the other calls; inactive = below about 11%
# Target sequence (O75874 whole entry R132H): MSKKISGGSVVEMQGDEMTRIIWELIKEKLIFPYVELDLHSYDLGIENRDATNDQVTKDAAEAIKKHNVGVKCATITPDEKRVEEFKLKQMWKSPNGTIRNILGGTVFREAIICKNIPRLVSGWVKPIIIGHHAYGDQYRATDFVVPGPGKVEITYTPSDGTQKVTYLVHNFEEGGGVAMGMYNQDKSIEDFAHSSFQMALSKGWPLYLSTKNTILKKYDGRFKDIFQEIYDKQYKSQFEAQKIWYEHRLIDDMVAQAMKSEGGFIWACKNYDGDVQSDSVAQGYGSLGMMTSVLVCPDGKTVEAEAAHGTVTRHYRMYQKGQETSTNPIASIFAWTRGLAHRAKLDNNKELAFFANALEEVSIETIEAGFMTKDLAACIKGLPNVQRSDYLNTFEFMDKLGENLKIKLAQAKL
# T cruzi growth-1 – T. cruzi proliferation inhibition. T. cruzi beta-gal in NIH3T3, GalScreen luminescence, 90 h. inhibition, % at 8.34 µM. 5.9% of 77,000 active. AID 624255;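 active = mean inhibition above about 93%, with at least 55% of replicates each passing it, limit read from the data, passing the limit was not always enough; inconclusive = only one of those two conditions holds; inactive = neither condition holds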
# Pf Dd2 growth – blocks growth of Plasmodium falciparum Dd2 parasites | 2.3% of 94,000 active | P. falciparum Dd2 growth, SYBR Green, 72 h; stronger effect = lower value | AID 1159554 | activity change, % at 10 µM; in the data active = activity change below about -80%; inconclusive = no clear call, values can overlap the other calls
# KDM4C inh – inhibitors of human demethylase GASC-1 KDM4C. Q9H3R0. GST-KDM4C 2-372, H3K9me3 peptide, LANCE TR-FRET. inhibition, % at 12.5 µM. 0.15% of 96,000 active. AID 720574;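 active = mean replicate inhibition above about 25%, with at least 55% of replicates also reaching it, limit read from the data, passing the limit was not always enough; inconclusive = only one of those two conditions met; inactive = neither condition met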
#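 Material: GST-tagged GASC-1 (JMJD2C) catalytic fragment, aa 2-372. Input: enzyme final amount 10 nM. Medium: HEPES buffer, pH 7.5, plus ascorbate. Reagent: H3K9me3 peptide substrate, Fe(II), 2-oxoglutarate. Doses: single dose. Times: reaction 30 min RT, detection step 1 h RT. Measured by: LANCE TR-FRET. Evaluation: Fall in 671/618 emission ratio as inhibition.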
# T cruzi growth-2 – blocks T. cruzi growth in NIH3T3 host cells; T. cruzi beta-gal in NIH3T3, GalScreen luminescence, 90 h; shares compounds with T cruzi growth-1; AID 651739; 72% of 5,600 active; inhibition, % at 8.35 µM;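 active = mean replicate inhibition above about 95% and at least 55% of replicates individually reaching it, limit read from the data; inconclusive = only one of the two criteria is met; inactive = neither criterion is met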
# T cruzi growth-3 – inhibitors of T. cruzi proliferation; shares compounds with T cruzi growth-1; T. cruzi beta-gal in NIH3T3, GalScreen luminescence, 90 h; inhibition, % at 2.09 µM; 21% of 5,600 active; AID 651740;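 active = mean inhibition above about 95%, with at least 55% of replicates also reaching it, limit read from the data; inconclusive = meets just one of the two conditions; inactive = meets neither condition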
# 3T3 cytotox – kills mouse NIH/3T3 fibroblasts; cytotoxicity (signal decrease), % at 8.35 µM; shares compounds with T cruzi growth-1; NIH/3T3 viability, CellTiter-Glo ATP luminescence, 90 h; 14% of 5,600 active;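 active = mean signal decrease across replicates above about 35% based on untreated-well scatter, with enough replicates individually passing, limit read from the data; inconclusive = no rule stated though some were filed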
# 3T3 cytotox 2 – cytotoxicity in mouse NIH/3T3 fibroblasts; 56% of 5,600 active; NIH/3T3 viability, CellTiter-Glo ATP luminescence, 90 h; inhibition, % at 24.9 µM; shares compounds with T cruzi growth-1;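 active = mean loss of cell viability signal at or above a set limit, and enough replicates individually reaching it; inconclusive = meets only the mean limit or only the replicate share; inactive = meets neither condition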
# Hits are given with their value; 0 = inactive; ? = inconclusive; - = no result shown.
SMILES,IDH1 mut inh,T cruzi growth-1,Pf Dd2 growth,KDM4C inh,T cruzi growth-2,T cruzi growth-3,3T3 cytotox,3T3 cytotox 2
CC(C)CC#Cc1ccc2c(c1)O[C@H](CN(C)C(=O)C1CCCCC1)[C@@H](C)CN([C@@H](C)CO)S2(=O)=O,-,112,0,0,100,116,0,104
C[C@H]1CN([C@@H](C)CO)C(=O)Cc2cc(NC(=O)C3CC3)ccc2O[C@@H]1CN(C)Cc1ccc(-c2ccccc2)cc1,0,0,0,0,-,-,-,-
O=C(c1ccc(F)cc1)N1CCCCN2[C@@H](CO)[C@@H](c3ccc(C#CC4(O)CCCC4)cc3)[C@@H]2C1,-,?,0,0,0,0,0,0
C[C@H](CO)N1C[C@H](C)[C@@H](CN(C)Cc2ccc(-c3ccccc3)cc2)Oc2cc(C#C[C@@H](C)O)ccc2S1(=O)=O,-,97,0,0,0,107,109,104
CN1Cc2cc3c(cc2CCC(=O)c2cc4c(cc2C1)OCO4)OCO3,0,-,-,-,-,-,-,-
C[C@H]1CN([C@@H](C)CO)C(=O)Cc2cc(NC(=O)Nc3ccc(F)cc3)ccc2O[C@H]1CN(C)Cc1ccc(C(=O)Nc2ccccc2N)cc1,0,-,-83,0,-,-,-,-
C[C@@H]1CN([C@H](C)CO)C(=O)c2cccc(NC(=O)Nc3ccc4c(c3)OCO4)c2O[C@H]1CN(C)Cc1ccc(C(=O)Nc2ccccc2N)cc1,-,112.1,-86.4,0,102.3,0,0,71.4
C[C@@H]1CCCCO[C@H](CN(C)C(=O)Nc2ccc(C(F)(F)F)cc2)[C@H](C)CN([C@@H](C)CO)C(=O)c2cc(N(C)C)ccc2O1,0,0,0,0,-,-,-,-
O=C(CN1CCOCC1)N1CCCCN2[C@@H](CO)[C@H](c3ccc(C#Cc4ccccc4F)cc3)[C@@H]2C1,-,107,0,0,112,0,42,102
O=C(c1ccncc1)N1CCCCN2[C@@H](CO)[C@H](c3ccc(C#Cc4ccccn4)cc3)[C@@H]2C1,-,105.3,0,0,?,0,0,0
Cc1ccccc1-c1ccc([C@H]2[C@@H](CO)N3CCCCN(S(=O)(=O)c4ccc(F)cc4)C[C@H]23)cc1,-,109,0,0,98,?,0,105
CO[C@@H]1CN(C)C(=O)c2ccc(NS(=O)(=O)c3cccc(C)c3)cc2OC[C@@H](C)N(Cc2cc(F)ccc2F)C[C@H]1C,0,98,0,0,106,0,0,0
O=C(Nc1ccc(C(F)(F)F)cc1)Nc1ccc2c(c1)[C@H]1C[C@H](CC(=O)N3CCc4ccccc4C3)O[C@@H](CO)[C@H]1O2,0,141,0,0,96,0,0,103
CNC[C@H]1OCCCC[C@H](C)Oc2ccc(NS(=O)(=O)c3ccc(C)cc3)cc2C(=O)N([C@@H](C)CO)C[C@@H]1C,0,102,0,0,0,0,0,0
C[C@@H]1CN([C@H](C)CO)C(=O)c2cc(NS(=O)(=O)c3ccc(Cl)cc3)ccc2O[C@@H](C)CCCCO[C@@H]1CN(C)S(=O)(=O)c1ccc(F)cc1,-,105,0,0,104,109,0,0
CCCNC(=O)[C@H]1[C@H](CO)[C@H]2Cn3c(ccc(C4=CCCC4)c3=O)[C@H]2N1C(=O)c1cnccn1,-,99.2,0,0,0,0,0,0
C[C@@H]1CN([C@@H](C)CO)C(=O)c2cc(/C=C/c3ccccc3)cnc2O[C@H]1CN(C)C(=O)Nc1ccccc1F,0,126,0,0,108,105,0,0
CN(CC(=O)Nc1ccc(Oc2ccccc2)cc1)S(=O)(=O)c1ccccc1,0,-,-,-,-,-,-,-
C[C@H](CO)N1C[C@H](C)[C@H](CN(C)Cc2ccncc2)Oc2ncc(/C=C/c3ccccc3)cc2C1=O,0,0,0,0,-,-,-,-
COC(=O)CCSc1nc2sc3c(c2c(=O)n1-c1cccc(C)c1)CC(C)(C)OC3,0,-,-,-,-,-,-,-
O=C(COc1ccc2ccccc2c1)Nc1ccccc1C(=O)Nc1ccccc1,0,-,-,-,-,-,-,-
CCN(CC)C(=O)c1sc(NC(=S)Nc2ccc(Br)cn2)c(C(=O)OC)c1C,0,-,-,-,-,-,-,-
CO[C@@H](CN(C)S(=O)(=O)c1ccc(F)cc1)[C@H](C)CN([C@H](C)CO)S(=O)(=O)c1cccc(Cl)c1,0,0,0,0,-,-,-,-
Cc1cccc(-n2c(SCC(=O)Nc3ccc(Br)cc3F)nnc2-c2ccccc2)c1,0,-,-,-,-,-,-,-
